Data taken from ChEMBL document CHEMBL2331385, “Evaluation of adamantane hydroxamates as botulinum neurotoxin inhibitors: synthesis, crystallography, modeling, kinetic and cellular based studies” (Bioorg Med Chem, 2013).
Active and inactive are the calls of the source. The calls are words filed in the database; no cut-off is given here.

Key:
[1] = biological target: T1, Botulinum neurotoxin type A (Clostridium botulinum, UniProt P0DPI0); assay: Inhibition of Clostridium botulinum BoNT/A Hall A hyper protease light chain (1-425aa) using SNAPtide as substrate by FRET assay
T1 sequence (P0DPI0 2-448 limits assumed): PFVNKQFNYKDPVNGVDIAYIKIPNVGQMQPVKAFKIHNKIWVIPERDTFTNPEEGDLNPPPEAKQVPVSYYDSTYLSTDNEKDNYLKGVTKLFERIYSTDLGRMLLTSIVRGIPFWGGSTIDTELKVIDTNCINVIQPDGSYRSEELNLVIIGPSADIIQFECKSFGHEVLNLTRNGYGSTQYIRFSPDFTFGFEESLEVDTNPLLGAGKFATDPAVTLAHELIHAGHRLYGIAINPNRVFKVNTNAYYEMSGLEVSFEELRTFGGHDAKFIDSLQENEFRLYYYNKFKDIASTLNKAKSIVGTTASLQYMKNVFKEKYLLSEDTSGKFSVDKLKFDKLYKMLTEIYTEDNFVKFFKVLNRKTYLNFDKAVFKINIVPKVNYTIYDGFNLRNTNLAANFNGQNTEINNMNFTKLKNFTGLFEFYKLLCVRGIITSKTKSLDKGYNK
Outline: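 Recombinant BoNT/A light chain (residues 1-425) cleaving the FRET peptide SNAPtide at 5 μM, with 0.01 % Triton X-100. Inhibitor concentration varied; IC50 taken from fluorescence signal.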

[2] = biological target: T1, Botulinum neurotoxin type A; assay: Competitive inhibition of Clostridium botulinum BoNT/A Hall A hyper protease light chain (1-425aa) using SNAP-66mer (141-206aa) as substrate by FRET assay
[3] = Cytotoxicity against rat spinal cord cells at 20 uM after 22 hrs; assay type: cell-based
Outline: (§1)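 Primary rat spinal cord cells or stem cell-derived neurons exposed to compound. Cytotoxicity judged from low overall protein signal on Western blot.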

[4] = biological target: Botulinum neurotoxin type A (Clostridium botulinum) (UniProt P0DPI0); assay: Inhibition of Clostridium botulinum BoNT/A protease light chain in rat spinal cord cells assessed as inhibition of SNAP-25 cleavage at 0.5 to 50 uM after 22 hrs by Western blot analysis; assay type: cell-based
Botulinum neurotoxin type A (Clostridium botulinum), sequence (P0DPI0 2-448 limits assumed): as above

[5] = biological target: Botulinum neurotoxin type A (Clostridium botulinum) (UniProt P0DPI0); assay: Inhibition of Clostridium botulinum BoNT/A protease light chain in stem cell-derived neurons (unknown origin) assessed as inhibition of SNAP-25 cleavage at 0.5 to 50 uM after 22 hrs by Western blot analysis
[6] = Cytotoxicity against rat spinal cord cells at 500 uM after 22 hrs; assay type: cell-based; outline: as §1
[7] = Cytotoxicity against stem cell-derived neurons (unknown origin) at 20 uM after 22 hrs; outline: as §1
[8] = Cytotoxicity against stem cell-derived neurons (unknown origin) at 500 uM after 22 hrs; outline: as §1
[9] = Cytotoxicity against rat spinal cord cells at 50 uM after 22 hrs; assay type: cell-based; outline: as §1

SMILES	IC50 [1] [nM]	Ki [2] [nM]	other results
O=C(CC12CC3CC(CC(Cl)(C3)C1)C2)NO	1400		
O=C(CC12CC3CC(C1)CC(c1ccc(-c4ccccc4)cc1)(C3)C2)NO	200		
COC12CC3CC(CC(CC(=O)NO)(C3)C1)C2	5700		
O=C(CC12CC3CC(CC(F)(C3)C1)C2)NO	3100		
O=C(CC12CC3CC(CC(Br)(C3)C1)C2)NO	1400		
O=C(CC12CC3CC(CC(CO)(C3)C1)C2)NO	3400		
O=C(CC12CC3CC(C1)CC(c1ccc(Cl)cc1)(C3)C2)NO	30	27	
O=C(CC12CC3CC(C1)CC(c1ccc4c(c1)CCCC4)(C3)C2)NO	1000		
O=C(CC12CC3CC(C1)CC(c1ccccc1)(C3)C2)NO	500	750	
COc1ccc(C23CC4CC(CC(CC(=O)NO)(C4)C2)C3)cc1	250	130	Activity [3]: Toxic; Activity [4]: inactive; Activity [5]: inactive; Activity [6]: Toxic; Activity [7]: Toxic; Activity [8]: Non-toxic
O=C(CC12CC3CC(C1)CC(c1ccc([N+](=O)[O-])cc1[N+](=O)[O-])(C3)C2)NO	400		
Cc1ccc(C23CC4CC(CC(CC(=O)NO)(C4)C2)C3)cc1	250		
CC(=O)OC12CC3CC(CC(CC(=O)NO)(C3)C1)C2	24000		
O=C(CC12CC3CC(C1)CC(c1ccc([N+](=O)[O-])cc1)(C3)C2)NO	500		Activity [3]: Toxic; Activity [4]: inactive; Activity [5]: inactive; Activity [6]: Toxic; Activity [7]: Toxic; Activity [8]: Non-toxic
O=C(C[C@@H](CCO)c1ccc(Cl)cc1Cl)NO		160	
O=C(CC12CC3CC(C1)CC(c1ccc(Br)cc1)(C3)C2)NO	40	27	Activity [3]: Toxic; Activity [4]: inactive; Activity [5]: inactive; Activity [6]: Toxic; Activity [7]: Toxic; Activity [8]: Non-toxic; Activity [9]: Toxic
O=C(CC12CC3CC(CC(O)(C3)C1)C2)NO	23000		
NCCCCCCCNC(=O)c1cc(CCC(=O)NO)c(CCC(O)(c2ccccc2)c2ccccc2)n1Cc1ccccc1		760	
O=C(CC12CC3CC(CC(C3)C1)C2)NO	1000	460	
O=C(CC12CC3CC(C1)CC(c1ccc4ccccc4c1)(C3)C2)NO	300		
O=C(CC12CC3CC(C1)CC(C(=O)O)(C3)C2)NO	> 500000		
